Most compounds without a hit are left out; they make up all but 2.4% or so of the library.
Apaf-1 inh: inhibitors of human Apaf-1 apoptosome, primary screen, biochemical, DEVD-Rh110 fluorescence, uHTS. Apoptotic protease-activating factor 1 (Homo sapiens), O14727. reconstituted apoptosome caspase-3 activity. inhibition, % at 20 µM. 330,000 compounds, 0.71% hits. AID 489030, 2010; active = inhibition of at least 40% at 20 µM;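 note: plate controls were DMSO wells for no effect and DEVD-CHO caspase inhibitor wells for full effect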
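System: Apoptosome proteins | Medium: Hepes pH 7.5 with detergent and BSA | Also added: Cytochrome c trigger plus (Z-DEVD)2-Rh110 caspase-3 substrate | Incubation: 30 min compound preincubation, 50 min activation, room temperature | Detection: Rhodamine 110 fluorescence at Ex 480/Em 540 nm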
ANO1 block: TMEM16A chloride channel inhibitors, primary screen, cell-based, HTS. Anoctamin-1 (Mus musculus), Q8BHY3. HEK293 TMEM16A/YFP iodide influx fluorescence, ionomycin. normalized B-score (activity score, 25-100; higher = stronger inhibition) at 10 µM. 310,000 compounds, 1.2% hits;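 active = ratio plate-corrected score three or more library SD toward inhibition, starting fluorescence score within five deviations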;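 note: score derived from kinetic fluorescence span divided by baseline fluorescence per well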
Target sequence (Q8BHY3 whole entry, looked up): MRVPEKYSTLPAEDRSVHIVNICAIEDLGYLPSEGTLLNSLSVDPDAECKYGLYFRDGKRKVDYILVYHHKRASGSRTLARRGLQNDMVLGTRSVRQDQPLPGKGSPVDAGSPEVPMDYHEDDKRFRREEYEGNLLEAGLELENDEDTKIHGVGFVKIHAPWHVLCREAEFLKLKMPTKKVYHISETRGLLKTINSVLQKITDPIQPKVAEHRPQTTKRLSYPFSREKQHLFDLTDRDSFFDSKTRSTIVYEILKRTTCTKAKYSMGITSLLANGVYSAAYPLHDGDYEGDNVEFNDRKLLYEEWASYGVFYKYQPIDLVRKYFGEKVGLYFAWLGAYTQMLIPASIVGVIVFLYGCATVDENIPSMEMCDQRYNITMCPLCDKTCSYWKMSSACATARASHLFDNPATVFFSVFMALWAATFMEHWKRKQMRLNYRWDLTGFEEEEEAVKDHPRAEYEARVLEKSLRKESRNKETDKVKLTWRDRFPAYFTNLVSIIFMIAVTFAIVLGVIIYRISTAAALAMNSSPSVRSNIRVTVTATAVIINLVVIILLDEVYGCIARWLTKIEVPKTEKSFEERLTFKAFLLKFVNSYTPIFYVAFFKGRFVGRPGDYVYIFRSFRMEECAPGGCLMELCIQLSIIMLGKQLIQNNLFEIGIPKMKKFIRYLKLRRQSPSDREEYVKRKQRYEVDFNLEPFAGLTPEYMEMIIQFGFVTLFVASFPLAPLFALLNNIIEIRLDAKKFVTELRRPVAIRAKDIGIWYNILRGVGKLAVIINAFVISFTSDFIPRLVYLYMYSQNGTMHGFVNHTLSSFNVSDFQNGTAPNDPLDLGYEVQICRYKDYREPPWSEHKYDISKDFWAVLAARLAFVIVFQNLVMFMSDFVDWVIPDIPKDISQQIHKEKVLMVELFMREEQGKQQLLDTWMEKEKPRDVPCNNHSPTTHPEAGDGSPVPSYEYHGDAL
UBC13 inh: UBC13 polyubiquitin chain formation inhibitors, primary screen, biochemical, TR-FRET, uHTS; inhibition, % at 20 µM; AID 485273, 2010; 330,000 compounds, 0.47% hits; Ubiquitin-conjugating enzyme E2 N (Homo sapiens), P61088; in the data active = inhibition above about 45%, passing the limit was not always enough
TMEM16A act: TMEM16A chloride channel activators or potentiators, primary screen, cell-based, HTS. HEK293 TMEM16A/YFP-H148Q/I152L, iodide quench fluorescence; stronger effect = lower value. B-score at 10 µM. 340,000 compounds, 0.3% hits;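 active = fluorescence-ratio B-score plate-corrected deviation score at least 3 library SD below zero, with starting fluorescence score within 5 deviations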;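 note: channel opened by trigger with iodide after compound preincubation; score built on the fluorescence ratio of max minus min over baseline; more negative score means more quench and so TMEM16A activation or potentiation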
DNA FID counter: compounds displacing fluorescent DNA intercalator, primary screen, artefact control for HCV NS3 helicase inhibitor project, biochemical, FID fluorescence; DNA fluorescent intercalator displacement; inhibition, % at 7.9 µM; 290,000 compounds, 0.17% hits; AID 1845, 2009; in the data active = inhibition above about 37%;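 note: 0% = vehicle and 100% = reference compound; higher means more ethidium bromide displaced from hairpin DNA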
Starred values were filed as active, the others as inactive; i = inactive; nt = no result shown.

SMILES	Apaf-1 inh	ANO1 block	UBC13 inh	TMEM16A act	DNA FID counter
COc1ccc(CNC(=O)C[C@H]2C[C@H](C(=O)N3CCCCC3)[C@@]3(CCc4ccccc4)c4[nH]c5ccc(Cl)cc5c4CCN3C2=O)cc1OC	25	nt	nt	nt	nt
O=C(c1nnsc1S(=O)c1ccc(Cl)cc1)N1CCOCC1 (configuration not stated)	9	nt	-12	i	1
CCN=c1scc(-c2ccc3c(c2)NC(=O)CO3)n1N=C1CCCC1	18	100*	-5	i	-8
O=S(=O)(NCC1(N2CCOCC2)CCCCC1)c1ccc(Cl)cc1C(F)(F)F	15	i	7	-18*	-9
O=C(c1cccc(S(=O)(=O)N2CCOCC2)c1)N(Cc1nnc(-c2ccccc2Cl)o1)C1CC1	1	i	-5	i	nt
COc1cccc(C(c2nnnn2CS(=O)(=O)c2ccc(C)cc2)N2CCN(C)CC2)c1OC (configuration not stated)	9	i	1	i	41*
Cc1nn(C)cc1S(=O)(=O)Nc1ccc(F)c(F)c1	14	i	6	i	9
Cn1ccs/c1=N\C(=O)Nc1cccc(C(F)(F)F)c1	5	i	6	i	-3
CC(=O)Nc1cccc(NC(=S)Nc2cccc(Cl)c2C)c1	-8	i	-2	i	1
COc1ccc(C(=O)/C(=C\c2ccco2)N2C=CC=CC2=C(C#N)C#N)cc1	12	i	-6	i	0
O=C(c1ccc(Br)o1)N1CCN(c2ccc3nnc(-c4ccccc4)n3n2)CC1	38	i	27	i	-26
O=C(COc1ccc(Br)cc1)Nc1ccccc1N1CCCC1	-1	i	7	i	-1
O=C(NC1CCCCC1)c1cc(S(=O)(=O)N2CCCC2)ccc1Cl	7	i	0	i	-11
COc1cc(/C=C/C(=O)c2ccc(NS(=O)(=O)c3ccc(C)cc3)cc2)cc(OC)c1O	nt	i	nt	-5.1*	-14
COc1cc(C(=O)Nc2sc3c(c2C(=O)NCc2ccco2)CCCC3)cc(OC)c1OC	14	i	28	i	-4
NNC(=O)c1cc(S(=O)(=O)N2CCOCC2)c[nH]1	0	nt	-11	i	nt
CC(NC(=O)Nc1nnc(C(F)(F)F)s1)(C(F)(F)F)C(F)(F)F	3	100*	-5	i	0
O=C(COC(=O)c1ccccc1NS(=O)(=O)c1ccc(Cl)cc1)NCc1ccccc1	12	100*	-5	i	-12
COc1ccc(-c2csc(NC(=O)c3cccs3)c2C(=O)O)cc1OC	-24	i	-3	-41*	-16
O=C(/C=C/c1ccc(Cl)cc1Cl)NCCSc1ccccc1	12	25*	16	i	-4
CCN(Cc1ccccc1)c1ccc(/C=N/N=C(N)N)cc1	18	100*	43	i	14
O=[N+]([O-])c1c(Nc2ccccc2O)cc(N2CCOCC2)c2nonc12	30	i	-15	i	6
CN(C)CCNC(=O)COc1ccc(C23CC4CC(CC(C4)C2)C3)cc1	26	i	37	i	38*
CC1CCCCC1NC(=O)C1CCN(S(=O)(=O)N2CCOCC2)CC1 (configuration not stated)	-1	i	-6	i	1
O=C1CCCN1CCCN=c1c([N+](=O)[O-])nn(-c2ccc(Cl)cc2)n1O	nt	nt	nt	-42*	-10
SMILES	Apaf-1 inh	ANO1 block	UBC13 inh	TMEM16A act	DNA FID counter
Cc1ccc(NC(=O)CSc2nnc(-c3ccccc3Br)o2)cc1C	16	i	2	i	-18
COc1ccc(NC(=O)CN2CCN(c3ccc(F)cc3)CC2)cc1Cl	11	i	11	-11*	-7
Cc1ncc([N+](=O)[O-])n1CC(=O)N/N=C/c1ccccc1F	3	i	7	i	-4
CCOC(=O)C1CCCN(c2cc(NCCCO)c([N+](=O)[O-])c3nonc23)C1 (configuration not stated)	40*	i	-18	nt	-6
CC(C)CN(CC(C)C)S(=O)(=O)N1CCC(C(=O)NCc2ccco2)CC1	7	i	2	i	-34
O=C(Nc1ccc(N2CCOCC2)c(Cl)c1)c1cc2ccccc2o1	18	25*	16	i	-17
COCCN=C1N[C@@H](c2cccc(C(F)(F)F)c2)C(C(=O)OC)=C(C)N1Cc1ccccc1	26	i	6	i	30
CC(=O)N1CCN(C(=O)c2cccc(S(=O)(=O)N3CCN(c4ccc(F)cc4)CC3)c2)CC1	0	i	6	i	nt
COc1ccc(C2C(C#N)=C(N)Oc3c2sc2nc(C)cc(C)c32)cc1 (configuration not stated)	16	i	16	-7.1*	-1
Clc1ccc2c(c1)C(N1CCNCC1)Cc1ccccc1S2 (configuration not stated)	3	25*	21	i	34
CCC[C@H](CN[C@@H](CNC)[C@H](C)O)NCCc1ccc(OC)cc1	-5	i	11	i	0
Clc1cccc(Cl)c1NC1=NCCN1	-10	i	0	nt	0
CC(=O)N1CCc2c(sc(NC(=O)c3cccc(N4C(=O)CCC4=O)c3)c2C(N)=O)C1	57*	i	-13	i	7
Cc1cc(NC(=O)COC(=O)C(Nc2ccc(C(F)(F)F)cc2Cl)C(C)C)no1 (configuration not stated)	23	100*	13	i	-3
Cc1ccc(Cn2c(SCC(=O)NCC3CCCO3)nc3ccsc3c2=O)cc1 (configuration not stated)	2	i	30	i	-10
CC(C)(C)CC(=O)Nc1nnc(C(F)(F)F)s1	11	i	8	i	-3
COc1ccc(NC(=O)c2ccccc2NS(C)(=O)=O)cc1OC	2	i	-9	i	-3
CC(C)C(NC(=O)c1ccc(C(C)(C)C)cc1)C(=O)NCC(c1ccccc1)N(C)C (configuration not stated)	-4	i	8	i	37*
C#CCOCCOCCOCCNc1nc(N2CCN(C(=O)[C@H](CCCN=C(N)N)n3cc(C(N)[C@@H](C)CC)nn3)CC2)nc(N2CCN(C(=O)[C@H](CC(N)=O)n3cc([C@@H](N)C(C)C)nn3)CC2)n1 (some centres not stated)	12	nt	7	i	nt
CC(=O)c1ccc(OCCCC(=O)NCCc2ccc(C(F)(F)F)cc2)cc1	11	i	3	i	-27
Cc1cc(Br)ccc1NC(=O)CNC(=O)CNc1cccc([N+](=O)[O-])c1	-5	nt	-1	i	nt

Source: PubChem (several laboratories)
